Compound activity deposited in PubChem by several laboratories.
Hits are enriched below; roughly 2.2% of the tested compounds scored in any of these assays.
NR2E3 ag-1 – agonists of human nuclear receptor NR2E3; 320,000 compounds, 0.12% hits; AID 2300; inhibition of corepressor binding, % at 4.78 µM; GST-NR2E3/biotin-RetCOR TR-FRET, 1536-well; Q9Y5X4;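 active = percent inhibition above the cutoff of mean plus 3 SD of all tested compounds, set per screening campaign, cut at about 20% in these data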;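 also: 0% = DMSO wells and 100% = biotin wells as full block of FRET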
Target sequence (Q9Y5X4 whole entry, looked up): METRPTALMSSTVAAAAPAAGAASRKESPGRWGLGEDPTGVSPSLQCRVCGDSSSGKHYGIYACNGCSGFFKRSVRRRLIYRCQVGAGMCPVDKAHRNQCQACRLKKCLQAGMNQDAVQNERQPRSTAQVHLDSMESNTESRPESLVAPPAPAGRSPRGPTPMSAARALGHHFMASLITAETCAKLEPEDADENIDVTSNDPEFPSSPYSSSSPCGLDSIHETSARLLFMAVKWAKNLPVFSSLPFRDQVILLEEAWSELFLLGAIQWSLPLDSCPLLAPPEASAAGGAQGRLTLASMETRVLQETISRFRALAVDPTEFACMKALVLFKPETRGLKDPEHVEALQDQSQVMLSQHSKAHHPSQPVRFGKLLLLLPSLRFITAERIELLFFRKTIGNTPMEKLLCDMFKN
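Material – GST-tagged NR2E3 plus biotinylated RetCOR corepressor · Quantity – NR2E3 fusion 1.35 nM · Times – 5 h incubation at 4 °C · Medium – pH 7.5 Tris-based buffer · Technique – TR-FRET, Eu(K)-anti-GST donor, streptavidin-D2 acceptor, ex 340, em 617/671 nm · Benchmarks – high control biotin, low control 0.6% DMSO · Format – 1536-well plates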
Jurkat NFkB inh – inhibitors of the PMA/ionomycin-induced NF-kB reporter in Jurkat cells; inhibition, % at 4 µM; 330,000 compounds, 0.53% hits; PMA/ionomycin-induced NF-kB luciferase reporter, luminescence; in the data active = inhibition above about 50%
miR122 inh – blocks miR-122 activity in Huh7 sensor cells; 340,000 compounds, 0.3% hits; Huh7 miR-122 Renilla luciferase sensor, 48 h; neutral wells = 0, positive control = 100; activation (reporter increase), % at 12.5 µM;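 active = mean replicate activation score at least 90 and every replicate individually at or above 90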;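 also: higher luciferase means less miR-122 activity so hits act as miR-122 inhibitors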
NR2E3 ag-2 – human photoreceptor-specific nuclear receptor agonism; Q9Y5X4; CHO-S Gal4-NCOR/VP16-NR2E3 two-hybrid, luciferase; inhibition of corepressor binding, % at 3.98 µM; 360,000 compounds, 0.35% hits;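 active = inhibition above the mean of all tested compounds plus 3 SD, cut at about 70% in these data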;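 also: 0% = DMSO with NR2E3 transfected cells and 100% = cells lacking NR2E3 construct; higher means lower luciferase signal from less NR2E3 corepressor binding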
697 NFkB inh – inhibitors of the PMA/ionomycin-induced NF-kB reporter in 697 B cells. 697 B-cell NF-kB luciferase reporter, 16 h. inhibition, % at 4 µM. 330,000 compounds, 0.33% hits; in the data active = inhibition above about 35%
FGF22 binding – FGF22 (human) thermal shift binding; Q9HCT0; recombinant FGF22 thermal shift, SYPRO orange fluorescence; percent of sucrose octasulfate shift, DMSO zero; activity (Tm shift, normalised), % at 9.99 µM; 340,000 compounds, 1.5% hits;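 active = mean Tm shift, scaled 0 neutral to 100 positive control, at about 1.3% or above, every replicate too, limit read from the data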
Target sequence (Q9HCT0 whole entry, looked up): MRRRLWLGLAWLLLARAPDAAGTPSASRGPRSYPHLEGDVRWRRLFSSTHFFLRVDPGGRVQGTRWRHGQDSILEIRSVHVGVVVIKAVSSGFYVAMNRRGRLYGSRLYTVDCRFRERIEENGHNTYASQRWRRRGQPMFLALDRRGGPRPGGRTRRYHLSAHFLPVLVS
NR2E3 ag confirm – confirmation of human NR2E3 agonists; shares compounds with NR2E3 ag-2; CHO-S mammalian two-hybrid NR2E3-NCOR, luciferase luminescence; inhibition, % at 3.98 µM; 2,300 compounds, 51% hits; AID 624378;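 active = average inhibition above a cutoff equal to the mean inhibition of all tested compounds plus one SD, cut at about 70% in these data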;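 also: 0% = DMSO in NR2E3 cells and 100% = DMSO in cells lacking NR2E3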
GAL4-VP16 luc – reduces GAL4-VP16 reporter signal in NR2E3 counterscreen; shares compounds with NR2E3 ag-2; CHO-S GAL4-VP16 luciferase reporter, luminescence; inhibition, % at 3.98 µM; 2,300 compounds, 29% hits; AID 624379;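 active = mean inhibition above a cutoff equal to the average over all tested compounds plus one standard deviation, cut at about 70% in these data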;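 also: luciferase from a UAS reporter driven by GAL4-VP16 transactivation; 0% = DMSO with VP16-transfected cells and 100% = DMSO with cells lacking VP16; higher means less reporter light so more repression of VP16 activity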
* hit, by the source's call; [ ] = another dose, or the depositor's remark.

For CCOc1ccc2nc(NC(=O)C3CCN(c4cnccn4)CC3)sc2c1 the results were NR2E3 ag-1 -0.3, Jurkat NFkB inh -6.6, miR122 inh -13.7, NR2E3 ag-2 53.0, 697 NFkB inh -16.0, NR2E3 ag confirm 54.3 and GAL4-VP16 luc 10.7.
For COc1ccc(C=O)cc1COc1ccc([N+](=O)[O-])c(C)c1 the results were NR2E3 ag-1 -0.5, Jurkat NFkB inh 45.3, miR122 inh -4.8, NR2E3 ag-2 -7.7, 697 NFkB inh 24.3 and FGF22 binding 0.0.
Screening Cc1ccccc1Oc1cc(NC(=O)CCCn2nc(C)c([N+](=O)[O-])c2C)cc([N+](=O)[O-])c1 returned NR2E3 ag-1 -1.0, Jurkat NFkB inh -0.3, NR2E3 ag-2 60.0, 697 NFkB inh -20.9, NR2E3 ag confirm 66.4 and GAL4-VP16 luc 41.1.
For O=C(NCC1CCCO1)C(c1cccs1)N(Cc1ccccc1)C(=O)c1ccc(-c2ccccc2)[nH]1 (centres undefined) the results were NR2E3 ag-1 4.7, Jurkat NFkB inh -3.4, NR2E3 ag-2 -33.2 and 697 NFkB inh 9.5.
`Cc1nnc(N/N=C/c2ccc(Br)cc2)n1N` gave NR2E3 ag-1 0.5, Jurkat NFkB inh 1.8, miR122 inh 7.7, NR2E3 ag-2 57.0, 697 NFkB inh 4.8, FGF22 binding -0.2, NR2E3 ag confirm -6.6 and GAL4-VP16 luc 6.4.
`COc1cc(C2CC(=O)c3c([nH]c(C(=O)OCCOC(C)C)c3C)C2)cc(OC)c1OC` (centres undefined) gave NR2E3 ag-1 3.2, Jurkat NFkB inh 20.9, NR2E3 ag-2 53.3, 697 NFkB inh 1.6, FGF22 binding -0.2, NR2E3 ag confirm 52.9 and GAL4-VP16 luc 55.6.
For Cc1ccc(NC(=O)c2sc(Cl)nc2C)c(C)c1 the results were NR2E3 ag-1 -4.2, Jurkat NFkB inh -2.3, miR122 inh -7.5, NR2E3 ag-2 -11.3 and 697 NFkB inh 12.6.
Screening O=C(Nc1cccc(Cl)c1)c1cc(N=Nc2ccc([N+](=O)[O-])cc2Cl)ccc1O returned NR2E3 ag-1 2.5, Jurkat NFkB inh 6.1, miR122 inh 7.0, NR2E3 ag-2 71.3*, 697 NFkB inh -19.3, FGF22 binding 0.3, NR2E3 ag confirm 100.3* and GAL4-VP16 luc 92.4*.
For Cc1cccc(OC(=O)NCCOC(=O)N(O)c2ccc(Cl)cc2)c1 the results were NR2E3 ag-1 2.8, Jurkat NFkB inh 0.2, miR122 inh 3.0, NR2E3 ag-2 80.8*, 697 NFkB inh -20.2, FGF22 binding 0.0, NR2E3 ag confirm 83.3* and GAL4-VP16 luc 70.7*.
For COCC1CCCN(C(=O)c2cc(COc3ccc4ncccc4c3)on2)C1 (centres undefined) the results were NR2E3 ag-1 1.6, Jurkat NFkB inh 47.2, miR122 inh -9.1, NR2E3 ag-2 105.1*, 697 NFkB inh 15.6, FGF22 binding -0.5, NR2E3 ag confirm 94.5* and GAL4-VP16 luc 87.0*.
Screening Cc1cc(/C=C2/SC(=S)N(c3cccc(Cl)c3)C2=O)c(C)n1-c1cccnc1 returned NR2E3 ag-1 1.2, Jurkat NFkB inh -6.0, miR122 inh -4.7, NR2E3 ag-2 63.3, 697 NFkB inh 2.7, NR2E3 ag confirm 52.8 and GAL4-VP16 luc 65.6.
For COc1ccc(-c2ccccc2[C@@H]2[C@H](C#N)N(C(=O)C3CC3)[C@H]2CO)cc1 the results were FGF22 binding -0.4.
Screening NC(=O)CC(NC(=O)Cc1ccc(Cl)cc1)c1ccc(NC2CC3CCC2C3)c([N+](=O)[O-])c1 (centres undefined) returned NR2E3 ag-1 2.8, Jurkat NFkB inh 21.8, miR122 inh 5.2, NR2E3 ag-2 98.2*, 697 NFkB inh 13.1, FGF22 binding 0.3, NR2E3 ag confirm -21.4 and GAL4-VP16 luc -7.2.
Screening CO[C@@H]1CN(C)C(=O)c2ccc(NC(=O)C3CCCC3)cc2OC[C@H](C)N(C(=O)CC2CC2)C[C@@H]1C returned FGF22 binding -0.3.
For COc1ccccc1-n1c(=O)c(C#N)c(-c2ccc([N+](=O)[O-])cc2)c2cc(C(=O)c3cc(F)ccc3O)cnc21 the results were NR2E3 ag-1 3.6, Jurkat NFkB inh 0.1, miR122 inh -6.7, NR2E3 ag-2 -8.5, 697 NFkB inh 2.7 and FGF22 binding 0.8.
C#Cc1cccc(Nc2nc(NCc3ccccc3)nc3ccsc23)c1 was read as miR122 inh -3.0, NR2E3 ag-2 61.2, FGF22 binding 0.1, NR2E3 ag confirm 84.2* and GAL4-VP16 luc 44.3.
C[C@@H]1CN([C@H](C)CO)C(=O)c2cc(NC(=O)Cc3ccccc3)ccc2O[C@@H]1CN(C)Cc1ccc(C(=O)Nc2ccccc2N)cc1 was read as miR122 inh 12.6[16.7 µM] and FGF22 binding 0.1.
For O=C(Nc1cccc(NC(=O)c2c(F)cccc2F)n1)c1c(F)cccc1F the results were NR2E3 ag-1 -2.9, Jurkat NFkB inh 0.0, NR2E3 ag-2 60.0, 697 NFkB inh 0.5, FGF22 binding -0.4, NR2E3 ag confirm 79.4* and GAL4-VP16 luc 1.4.
Screening Cc1ccc(-n2c(=O)[nH]c3c(oc4ccccc43)c2=O)cc1 returned NR2E3 ag-1 7.0, Jurkat NFkB inh -12.7, NR2E3 ag-2 -13.6, 697 NFkB inh -18.9 and FGF22 binding 0.1.
Screening COc1ccc(Cl)cc1Cn1c(C)c(C(=O)NCc2cccc([N+](=O)[O-])c2)sc1=O returned NR2E3 ag-2 54.3, FGF22 binding -0.4, NR2E3 ag confirm 24.0 and GAL4-VP16 luc 4.8.
`O=C(Nc1cccc(NC(=O)c2cccc(F)c2)n1)c1cccc(F)c1` gave NR2E3 ag-1 1.8, Jurkat NFkB inh -14.2, miR122 inh 2.0, NR2E3 ag-2 -52.2, 697 NFkB inh -28.4 and FGF22 binding -0.3.
Cc1cc(C(=O)Nc2cccc3c2O[C@H](CN(C)Cc2ccc(Oc4ccccc4)cc2)[C@@H](C)CN([C@H](C)CO)C3=O)n(C)n1 was read as miR122 inh 10.2[16.7 µM] and FGF22 binding -0.6.
COc1ccccc1-n1c(=O)oc2ccc(Cl)cc2c1=O was read as NR2E3 ag-1 0.3, Jurkat NFkB inh -0.8, miR122 inh 8.6, NR2E3 ag-2 73.2*, 697 NFkB inh 6.7, NR2E3 ag confirm 96.3* and GAL4-VP16 luc 55.0.
For COc1cnc(-c2ccccn2)nc1Oc1cccc(Cl)c1 the results were NR2E3 ag-1 1.3, Jurkat NFkB inh 9.3, miR122 inh -6.1, NR2E3 ag-2 62.5, 697 NFkB inh -8.7, NR2E3 ag confirm 15.1 and GAL4-VP16 luc 3.5.
For C#CCNC(=O)C1=C[C@@H](c2ccc(C#C)cc2)C[C@@H](OCCCCO)O1 the results were NR2E3 ag-1 -4.0, Jurkat NFkB inh 7.3, miR122 inh 1.4, NR2E3 ag-2 -3.1 and 697 NFkB inh 11.9.
Screening COc1cc(OC)c(OC)cc1/C=N/N(C)c1ccccc1 returned NR2E3 ag-1 -3.2, Jurkat NFkB inh 6.4, miR122 inh 7.7, NR2E3 ag-2 -12.9 and 697 NFkB inh 12.2.
